ChEMBL document CHEMBL1132334, “Discovery of 1,6-naphthyridines as a novel class of potent and selective human cytomegalovirus inhibitors” (J Med Chem, 1999)
In brackets after ≈: the same amount, converted by molar mass.

The compounds below were run on Hs68 (assay: Cytotoxicity in the human fibroblast Hs 68 cell line). Conditions: not given.
Type: functional
How it was run: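 Hs68 fibroblasts plated at 1000 cells/well and incubated overnight. Medium then replaced with compound, six serial 2-fold dilutions (3.2-100 µg/mL) in triplicate, for 72 h. Proliferation read by [³H]thymidine uptake with scintillation counting and expressed as percent of untreated control; CC50 is the concentration giving 50% inhibition.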

Compound	CC50 [µg/mL]
CC(C)Oc1ccccc1CNC(=O)c1ccc2cncc(Cl)c2n1	6 (≈ 16.9 µM)
O=C(NCc1ccccc1)c1ccc2cnccc2n1	71 (≈ 270 µM)
CC(C)Oc1ccccc1CNC(=O)c1ccc2cncc(Br)c2n1	9 (≈ 22.5 µM)
CC(C)Oc1cccc(CNC(=O)c2ccc3cnccc3n2)c1	8.4 (≈ 26.1 µM)
O=C(NCc1ccc(Br)cc1)c1ccc2cnccc2n1	10 (≈ 29.2 µM)
CC[C@@H](C)Oc1ccccc1CNC(=O)c1ccc2cnccc2n1	0.1 (≈ 0.298 µM)
CC(C)(C)Oc1ccccc1CNC(=O)c1ccc2cnccc2n1	4.4 (≈ 13.1 µM)
O=C(NCc1ccccc1Br)c1ccc2cnccc2n1	100 (≈ 292 µM)
CC[C@H](C)Oc1ccccc1CNC(=O)c1ccc2cnccc2n1	3.1 (≈ 9.24 µM)
C=Cc1cncc2ccc(C(=O)NCc3ccccc3OC(C)C)nc12	17 (≈ 48.9 µM)
O=C(NCCc1ccccc1)c1ccc2cnccc2n1	5 (≈ 18 µM)
O=C(NCc1cccc(Br)c1)c1ccc2cnccc2n1	50 (≈ 146 µM)
Cc1cncc2ccc(C(=O)NCc3ccccc3OC(C)C)nc12	3 (≈ 8.94 µM)
CC(C)Oc1ccccc1CNC(=O)c1ccc2cnccc2n1	2.5 (≈ 7.78 µM)
COc1ccccc1CNC(=O)c1cc(C)c2cnccc2n1	8 (≈ 26 µM)

What follows are compounds tested on Hs68 (assay: Cytotoxicity in the Hs 68 cell line). Conditions: Homo sapiens.
Type: functional

Compound	CC50 [µg/mL]
COc1cccc(CNC(=O)c2ccc3cnccc3n2)c1	100 (≈ 341 µM)
COc1ccc(CNC(=O)c2ccc3cnccc3n2)cc1	50 (≈ 170 µM)
O=C(Nc1ccccc1)c1ccc2cnccc2n1	50 (≈ 201 µM)
COc1ccccc1CCNC(=O)c1ccc2cnccc2n1	17 (≈ 55.3 µM)
Nc1nc2c(ncn2COC(CO)CO)c(=O)[nH]1 [GANCICLOVIR]	12.5 (≈ 49 µM)

What follows are compounds tested on Human betaherpesvirus 5 (assay: Anti-HCMV activity in the human fibroblast Hs 68 cell line). Conditions: Human betaherpesvirus 5, Hs68.
Type: functional, organism-based
How it was run: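 Hs68 human fibroblasts infected with HCMV strain AD169 at MOI 0.001, with or without compound, incubated 7 days. Plaques then counted under the microscope. Mean of duplicate values, experiments done at least twice.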

Compound	IC50 [µg/mL]
CC(C)Oc1ccccc1CNC(=O)c1ccc2cncc(Cl)c2n1	0.03 (≈ 0.0843 µM)
COc1cccc(CNC(=O)c2ccc3cnccc3n2)c1	2.1 (≈ 7.16 µM)
COc1ccc(CNC(=O)c2ccc3cnccc3n2)cc1	> 50
O=C(NCc1ccccc1)c1ccc2cnccc2n1	1 (≈ 3.8 µM)
CC(C)Oc1ccccc1CNC(=O)c1ccc2cncc(Br)c2n1	0.15 (≈ 0.375 µM)
CC(C)Oc1cccc(CNC(=O)c2ccc3cnccc3n2)c1	3.6 (≈ 11.2 µM)
O=C(NCc1ccc(Br)cc1)c1ccc2cnccc2n1	> 10
O=C(Nc1ccccc1)c1ccc2cnccc2n1	50 (≈ 201 µM)
CC[C@@H](C)Oc1ccccc1CNC(=O)c1ccc2cnccc2n1	0.003 (≈ 0.00894 µM)
CC(C)(C)Oc1ccccc1CNC(=O)c1ccc2cnccc2n1	0.04 (≈ 0.119 µM)
O=C(NCc1ccccc1Br)c1ccc2cnccc2n1	0.7 (≈ 2.05 µM)
CC[C@H](C)Oc1ccccc1CNC(=O)c1ccc2cnccc2n1	0.03 (≈ 0.0894 µM)
C=Cc1cncc2ccc(C(=O)NCc3ccccc3OC(C)C)nc12	0.003 (≈ 0.00864 µM)
O=C(NCCc1ccccc1)c1ccc2cnccc2n1	0.78 (≈ 2.81 µM)
O=C(NCc1cccc(Br)c1)c1ccc2cnccc2n1	2.2 (≈ 6.43 µM)
COc1ccccc1CCNC(=O)c1ccc2cnccc2n1	6 (≈ 19.5 µM)
Cc1cncc2ccc(C(=O)NCc3ccccc3OC(C)C)nc12	0.0004 (≈ 0.00119 µM)
CC(C)Oc1ccccc1CNC(=O)c1ccc2cnccc2n1	0.005 (≈ 0.0156 µM)
COc1ccccc1CNC(=O)c1cc(C)c2cnccc2n1	11 (≈ 35.8 µM)
Nc1nc2c(ncn2COC(CO)CO)c(=O)[nH]1 [GANCICLOVIR]	0.3 (≈ 1.18 µM)
